Data on 41 compounds can be found in ChEMBL document CHEMBL1126808, “Asymmetric synthesis and biological evaluation of beta-L-(2R,5S)- and alpha-L-(2R,5R)-1,3-oxathiolane-pyrimidine and -purine nucleosides as potential anti-HIV agents” (J Med Chem, 1993).

Assay [1] concerns Human immunodeficiency virus. The assay can be described thus: Anti-HIV-1 activity against human peripheral blood mononuclear (PBM) cells infected with HIV-1 strain LAV. It is filed as functional, organism-based. Summed up: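 Mitogen-stimulated human PBM cells infected with HIV-1 LAV at MOI 0.1 (titred by limiting dilution in PBM cells). Compounds were diluted into medium from 40 mM DMSO stocks (final DMSO <0.25%) and added about 45 min after infection. Read-out was supernatant RT level. EC50 came from a median-effect plot of dose–effect data.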

Assay [2] deals with Human immunodeficiency virus 1. As to the kind of experiment: Cytotoxicity against human peripheral blood mononuclear (PBM) cells […]. In kind it is functional. Summed up: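 Uninfected PHA-stimulated human PBM cells were cultured with or without drug, then aliquots were counted in trypan blue. IC50 came from a median-effect plot of dose–effect data.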

Structures are written as SMILES.

Consider `OC[C@@H]1O[C@@H](n2cnc3c(Cl)ncnc32)CS1`, for which, in assay [1] (Human immunodeficiency virus 1), the 50% effective concentration (EC50) (commonly the concentration at which the effect is half-maximal) stood at 2.75 µM. Further, the IC50 (as a rule, the point on the concentration scale where inhibition reaches its midpoint) in assay [2] was above 100 µM. Regarding `Nc1ncnc2c1ncn2[C@@H]1CS[C@H](CO)O1`, the EC50 in assay [1] (Human immunodeficiency virus 1) came out at 1.01 µM. In assay [2], the IC50 is above 100 µM. In the case of `O=c1[nH]c(=O)n([C@H]2CS[C@H](CO)O2)cc1Br`, the EC50 in assay [1] (Human immunodeficiency virus 1) was found to be 121 µM. For the same compound, the concentration for half-maximal inhibition (IC50) in assay [2] was above 100 µM. With `Nc1nc(=O)n([C@H]2CS[C@H](CO)O2)cc1F`, in assay [1] (Human immunodeficiency virus 1), the 50% effective concentration (EC50) was determined as 0.43 µM. Also, the IC50 in assay [2] was above 100 µM.

`Cc1cn([C@H]2CS[C@H](CO)O2)c(=O)[nH]c1=O`: the EC50 in assay [1] (Human immunodeficiency virus 1) is 4.4 µM. In assay [2], this compound had a 50% inhibitory concentration (IC50) above 100 µM. For the compound `Cc1cn([C@H]2CS[C@H](CO)O2)c(=O)nc1N`, in assay [1] (Human immunodeficiency virus 1), the EC50 is 0.45 µM. Further, the IC50 in assay [2] is above 100 µM. The corresponding values for `Nc1nc(Cl)c2ncn([C@@H]3CS[C@H](CO)O3)c2n1` are 9.8 µM and above 100 µM. As for `Cc1cn([C@@H]2CS[C@H](CO)O2)c(=O)[nH]c1=O`, the midpoint of the response in assay [1] (Human immunodeficiency virus 1), the EC50, lay at 34.3 µM. Further, the IC50 in assay [2] is above 100 µM.

For the compound `OC[C@@H]1O[C@H](n2cnc3c(O)ncnc32)CS1`, the EC50 in assay [1] (Human immunodeficiency virus 1) is above 100 µM. For the same compound, the IC50 in assay [2] was above 100 µM.

`Nc1nc(Cl)c2ncn([C@H]3CS[C@H](CO)O3)c2n1`: the EC50 in assay [1] (Human immunodeficiency virus 1) was 42.1 µM. In assay [2], this compound came in with an IC50 above 100 µM. For the compound `O=c1[nH]c(=O)n([C@H]2CS[C@H](CO)O2)cc1Cl`, the 50% effective concentration (EC50) in assay [1] (Human immunodeficiency virus 1) was above 100 µM. Moreover, in assay [2], the half-inhibitory concentration (IC50) is above 100 µM. In assay [1] (Human immunodeficiency virus 1), `O=c1[nH]c(=O)n([C@H]2CS[C@H](CO)O2)cc1I` showed an EC50 of 157 µM. Also, in assay [2], the IC50 was above 100 µM.

`O=c1ccn([C@@H]2CS[C@H](CO)O2)c(=O)[nH]1` registered an EC50 in assay [1] (Human immunodeficiency virus 1) of 11.7 µM. This compound also gave an IC50 in assay [2] above 100 µM. In assay [1] (Human immunodeficiency virus 1), `OC[C@@H]1O[C@@H](n2cnc3c(O)ncnc32)CS1` gave an EC50 above 100 µM. Further, the IC50 in assay [2] is above 100 µM.

In the case of `Nc1nc(=O)n([C@@H]2CS[C@H](CO)O2)cc1Cl`, the midpoint of the response in assay [1] (Human immunodeficiency virus 1), the EC50, lay at 31.8 µM. For the same compound, in assay [2], the IC50 is above 100 µM. On to `O=c1[nH]c(=O)n([C@@H]2CS[C@H](CO)O2)cc1F`, for which the EC50 in assay [1] (Human immunodeficiency virus 1) is above 100 µM. This compound also had an IC50 in assay [2] above 100 µM. In assay [1] (Human immunodeficiency virus 1), `Nc1nc(=O)n([C@H]2CS[C@H](CO)O2)cc1Br` registered an EC50 above 100 µM. Further, the IC50 in assay [2] is above 100 µM. `O=c1[nH]c(=O)n([C@@H]2CS[C@H](CO)O2)cc1Cl` gave an EC50 in assay [1] (Human immunodeficiency virus 1) above 100 µM. Also, the IC50 in assay [2] was above 100 µM.

`O=c1[nH]c(=O)n([C@@H]2CS[C@H](CO)O2)cc1I` registered an EC50 in assay [1] (Human immunodeficiency virus 1) of 92.9 µM. In addition, in assay [2], the IC50 is above 100 µM. With `Nc1nc(O)c2ncn([C@@H]3CS[C@H](CO)O3)c2n1`, in assay [1] (Human immunodeficiency virus 1), the EC50 amounted to 10.2 µM. The compound further gave an IC50 in assay [2] above 100 µM. In turn, `CNc1ncnc2c1ncn2[C@@H]1CS[C@H](CO)O1` registered an EC50 in assay [1] (Human immunodeficiency virus 1) of 15 µM. This compound also showed an IC50 in assay [2] above 100 µM.

Consider `OC[C@@H]1O[C@H](n2cnc3c(Cl)ncnc32)CS1`, for which, in assay [1] (Human immunodeficiency virus 1), the EC50 is 1.44 µM. In assay [2], this compound had an IC50 above 100 µM. The compound `CNc1ncnc2c1ncn2[C@H]1CS[C@H](CO)O1` gave an EC50 in assay [1] (Human immunodeficiency virus 1) of 13 µM. In assay [2], this compound came in with an IC50 above 100 µM. Consider `Nc1ncnc2c1ncn2[C@H]1CS[C@H](CO)O1`, for which the EC50 in assay [1] (Human immunodeficiency virus 1) is 78.9 µM. This compound also yielded an IC50 in assay [2] above 100 µM. For `Nc1nc(F)nc2c1ncn2[C@@H]1CS[C@H](CO)O1`, in assay [1] (Human immunodeficiency virus 1), a half-maximal response (EC50) required 16.3 µM. For the same compound, the IC50 in assay [2] was above 100 µM. In assay [1] (Human immunodeficiency virus 1), `Nc1nc(=O)n([C@@H]2CS[C@H](CO)O2)cc1I` had an EC50 of 0.14 µM. Further, the concentration for half-maximal inhibition (IC50) in assay [2] is above 100 µM. `Nc1nc(=O)n([C@@H]2CS[C@H](CO)O2)cc1Br` yielded an EC50 in assay [1] (Human immunodeficiency virus 1) of 2.51 µM. Also, the IC50 in assay [2] is above 100 µM. The corresponding values for `O=c1[nH]c(=O)n([C@H]2CS[C@H](CO)O2)cc1F` are above 100 µM and above 100 µM. Compound `Nc1nc(F)nc2c1ncn2[C@H]1CS[C@H](CO)O1` had an EC50 in assay [1] (Human immunodeficiency virus 1) of 15.8 µM. Further, the IC50 in assay [2] was above 100 µM.

Consider `Cc1cn([C@@H]2CS[C@H](CO)O2)c(=O)nc1N`, for which the EC50 in assay [1] (Human immunodeficiency virus 1) came to 1.9 µM. Further, in assay [2], the IC50 is above 100 µM. Compound `O=c1ccn([C@H]2CS[C@H](CO)O2)c(=O)[nH]1` yielded an EC50 in assay [1] (Human immunodeficiency virus 1) of 32.8 µM. For the same compound, in assay [2], the IC50 is above 100 µM. With `O=c1[nH]c(=O)n([C@@H]2CS[C@H](CO)O2)cc1Br`, the EC50 in assay [1] (Human immunodeficiency virus 1) was above 100 µM. Also, the IC50 in assay [2] was above 100 µM. `Nc1nc(=O)n([C@H]2CS[C@H](CO)O2)cc1I` yielded an EC50 in assay [1] (Human immunodeficiency virus 1) above 100 µM. This compound registered an IC50 in assay [2] above 100 µM. `Nc1nc(O)c2ncn([C@H]3CS[C@H](CO)O3)c2n1` showed an EC50 in assay [1] (Human immunodeficiency virus 1) above 100 µM. Besides, the IC50 in assay [2] is above 100 µM. Regarding `Nc1nc(=O)n([C@H]2CS[C@H](CO)O2)cc1Cl`, the EC50 in assay [1] (Human immunodeficiency virus 1) is above 100 µM. Further, the IC50 in assay [2] was above 100 µM. For `Nc1ccn([C@@H]2CS[C@H](CO)O2)c(=O)n1` (stereo in doubt; 13) [LAMIVUDINE], in assay [1], the response was half-maximal at 0.0018 µM (EC50). The compound `Nc1ccn([C@@H]2CS[C@H](CO)O2)c(=O)n1` (stereo in doubt; 14) [LAMIVUDINE] registered an EC50 in assay [1] of 10.1 µM. This compound also gave an IC50 in assay [2] above 100 µM. For `Nc1ccn([C@@H]2CS[C@H](CO)O2)c(=O)n1` (stereo in doubt; form 1) [LAMIVUDINE], in assay [1], a half-maximal effect (EC50) was put at 0.21 µM. This lies in the sub-micromolar range. In assay [1], `Nc1ccn([C@@H]2CS[C@H](CO)O2)c(=O)n1` (stereo in doubt; form 2) [LAMIVUDINE] displayed an EC50 of 0.06 µM. The compound `Nc1nc(=O)n([C@@H]2CS[C@H](CO)O2)cc1F` [EMTRICITABINE] showed an EC50 in assay [1] (Human immunodeficiency virus 1) of 0.0013 µM. This compound also registered a concentration for half-maximal inhibition (IC50) in assay [2] above 100 µM. As for `Cc1cn([C@H]2C[C@H](N=[N+]=[N-])[C@@H](CO)O2)c(=O)[nH]c1=O` [ZIDOVUDINE], the response in assay [1] (Human immunodeficiency virus 1) was half-maximal at 0.004 µM (EC50). Besides, the IC50 in assay [2] was above 100 µM.
